Assay [1] has as its target T1, Glucocorticoid receptor (Homo sapiens) (UniProt P04150).
T1 sequence (whole entry): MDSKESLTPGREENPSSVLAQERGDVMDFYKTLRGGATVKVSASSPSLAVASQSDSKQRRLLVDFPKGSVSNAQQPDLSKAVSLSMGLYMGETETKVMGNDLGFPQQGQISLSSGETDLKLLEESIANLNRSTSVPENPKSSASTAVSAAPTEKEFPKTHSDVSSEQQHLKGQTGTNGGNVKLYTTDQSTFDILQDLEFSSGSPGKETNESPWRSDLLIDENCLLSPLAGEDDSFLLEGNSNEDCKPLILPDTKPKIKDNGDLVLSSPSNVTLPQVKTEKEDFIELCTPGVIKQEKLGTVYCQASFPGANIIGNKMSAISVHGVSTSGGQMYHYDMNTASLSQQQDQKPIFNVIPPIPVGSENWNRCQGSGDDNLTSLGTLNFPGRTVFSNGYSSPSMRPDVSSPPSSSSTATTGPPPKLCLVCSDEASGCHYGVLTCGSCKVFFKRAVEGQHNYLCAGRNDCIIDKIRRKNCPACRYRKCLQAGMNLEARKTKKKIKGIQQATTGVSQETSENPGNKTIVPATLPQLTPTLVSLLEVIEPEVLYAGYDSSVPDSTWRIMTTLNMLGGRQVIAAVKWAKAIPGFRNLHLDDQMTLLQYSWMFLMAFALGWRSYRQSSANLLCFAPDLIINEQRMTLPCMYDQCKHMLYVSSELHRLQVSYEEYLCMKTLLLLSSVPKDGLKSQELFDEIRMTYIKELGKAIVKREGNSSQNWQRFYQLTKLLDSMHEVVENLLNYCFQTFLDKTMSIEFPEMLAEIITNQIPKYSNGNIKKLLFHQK
In words: Agonist activity at glucocorticoid receptor in human A549 cells assessed as inhibition of PMA-induced AP-1 activation by luciferase reporter gene assay relative to dexamethasone. Format: cell-based. The procedure, abridged:
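A549 lung epithelial cells stably carrying a luciferase reporter with 5 copies of the AP-1 response element; AP-1 induced with PMA (15 ng/ml). Compound inhibition of induction read as decreased luciferase. […] Means of two or more experiments in triplicate.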
A general note: In a reporter assay the amount or activity of a reporter protein is the signal.

The target of assay [2] is T2, Glucocorticoid receptor (Homo sapiens, UniProt P04150).
T2 sequence (P04150 whole entry): T1 sequence (whole entry)
In words: Agonist activity at glucocorticoid receptor in human A549 cells assessed as inhibition of PMA-induced AP-1 activation by luciferase reporter gene assay. The assay is classed as cell-based.

Assay [3] addresses T2, Glucocorticoid receptor. Briefly: Binding affinity to glucocorticoid receptor (unknown origin) by fluorescence polarization assay. In general terms: Polarisation of emitted light reports the rotation of a fluorescent probe.
Assay [4] has as its target T1, Glucocorticoid receptor (Homo sapiens). In words: Transactivation of glucocorticoid receptor ligand binding domain (unknown origin) transfected in human HeLa cells assessed as activation of NP-1 by GAL4 luciferase reporter gene assay relative to dexamethasone. The assay is classed as cell-based. The procedure, abridged:
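HeLa line (NP-1) stably transfected with a GR ligand binding domain chimera in a GAL4 luciferase reporter system, run in agonist mode. Direct GR-LBD activation read as increased luciferase activity. Means of two or more experiments in triplicate.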

Assay [5] concerns the target T2, Glucocorticoid receptor. In words: Agonist activity at glucocorticoid receptor in human A549 cells assessed as inhibition of IL-1beta-induced NF-kappaB dependent E-selectin activation by luciferase reporter gene assay. Format: cell-based.
For assay [6], the target named is T2, Glucocorticoid receptor. In words: Transactivation of glucocorticoid receptor ligand binding domain (unknown origin) transfected in human HeLa cells assessed as activation of NP-1 by GAL4 luciferase reporter gene assay. The assay is classed as cell-based.
Assay [7] deals with T1, Glucocorticoid receptor (Homo sapiens). In words: Agonist activity at glucocorticoid receptor in human A549 cells assessed as inhibition of IL-1beta-induced NF-kappaB dependent E-selectin activation by luciferase reporter gene assay relative to dexamethasone. The assay is classed as cell-based.

A word on the EC50: it is the concentration that produces a half-maximal response. In general, Ki refers to the dissociation constant of the complex between target and ligand, obtained from inhibition or displacement.

As to `CC(C)(C(=O)Nc1nncs1)C(c1ccccc1)c1ccc2c(cnn2-c2ccc(Br)cc2)c1` (racemic), the Efficacy in assay [1] was < 30%. The EC50 in assay [2] was found to be 956 nM.

For the molecule `CC(C)(C(=O)Nc1nncs1)C(c1ccccc1)c1ccc2c(cnn2CCc2ccccc2)c1` (racemic), the Efficacy in assay [1] was < 30%. Also, the Ki in assay [3] was 46 nM. Besides, in assay [2], the EC50 is > 10000 nM.

Take `CC(C)C(c1ccc2c(cnn2-c2ccc(F)cc2)c1)C(C)(C)C(=O)Nc1nncs1` (racemic): the Efficacy in assay [1] was 29%. Also, the EC50 in assay [2] was 81 nM.

On to `CC(C)Cn1ncc2cc(C(c3ccccc3)C(C)(C)C(=O)Nc3nncs3)ccc21` (racemic), for which the Efficacy was 76% in assay [1], < 30% in assay [4] and 77% in assay [7]. Besides, the EC50 in assay [5] is 1820 nM; in assay [6], > 10 µM; in assay [2], 114 nM.

With `CCC(c1ccc2c(cnn2-c2ccc(F)cc2)c1)C(C)(C)C(=O)Nc1nccs1` (racemic), the Efficacy in assay [1] worked out at 62%. In assay [2], the EC50 was 87 nM.

Take `CC(C)(C(=O)Nc1nccs1)C(c1ccccc1)c1ccc2c(cnn2-c2ccc(F)cc2)c1` (racemic): in assay [1], the Efficacy was determined as 79%. The molecule also showed a Ki in assay [3] of 15 nM. The 50% effective concentration (EC50) in assay [2] stood at 4.1 nM.

Take `CC(C)(C(=O)Nc1nncs1)C(c1ccccc1)c1ccc2c(cnn2CCCO)c1` (racemic): the Efficacy in assay [1] worked out at 45%. Further, the Ki in assay [3] was found to be 17 nM. Besides, in assay [2], the EC50 was 1020 nM.

In the case of `CC(C)CC(c1ccc2c(cnn2-c2ccc(F)cc2)c1)C(C)(C)C(=O)Nc1nncs1` (racemic), the Efficacy in assay [1] came out at 60%.

For `Cc1csc(NC(=O)C(C)(C)C(c2ccccc2)c2ccc3c(cnn3-c3ccc(F)cc3)c2)n1` (racemic), the Efficacy in assay [1] came out at 74%.

Regarding `Cc1nnc(NC(=O)C(C)(C)C(c2ccccc2)c2ccc3c(cnn3-c3ccc(F)cc3)c2)s1` (racemic), the Efficacy in assay [1] turned out to be 56%. Besides, the EC50 in assay [2] stood at 141 nM.

Consider `CC(C)n1ncc2cc(C(c3ccccc3)C(C)(C)C(=O)Nc3nncs3)ccc21` (racemic), for which the figures for the Efficacy in assay [1], in assay [4] and in assay [7] were 82%, < 30% and 44%, respectively.

Take `COc1cccc(-n2ncc3cc(C(c4ccccc4)C(C)(C)C(=O)Nc4nncs4)ccc32)c1` (racemic): the Efficacy in assay [1] and in assay [4] was < 30% in each case. Further, the EC50 is > 10 µM in assay [6] and 1200 nM in assay [2].

As to `COc1ccc(-n2ncc3cc(C(c4ccccc4)C(C)(C)C(=O)Nc4nncs4)ccc32)cc1` (racemic), the Efficacy was 76% in assay [1], < 30% in assay [4] and 62% in assay [7]. For the same molecule, the values for the EC50 in assay [5], in assay [6] and in assay [2] were 143 nM, > 10 µM and 56 nM, respectively.

For `CC(C)(C(=O)Nc1nccs1)C(c1ccncc1)c1ccc2c(cnn2-c2ccc(F)cc2)c1` (racemic), the Efficacy in assay [1] was 60%.

Take `CC(C)(C(=O)Nc1nncs1)C(c1ccccc1)c1ccc2c(cnn2CCO)c1` (racemic): the Efficacy in assay [1] turned out to be 32%; in assay [7], 27%. For the same molecule, the EC50 worked out at 1050 nM in assay [5] and 550 nM in assay [2].

As to `Cc1cnc(NC(=O)C(C)(C)C(c2ccccc2)c2ccc3c(cnn3-c3ccc(F)cc3)c2)s1` (racemic), the Efficacy in assay [1] was determined as 48%. Moreover, the EC50 in assay [2] is 49 nM.

As to `CC(C(=O)Nc1nncs1)C(c1ccccc1)c1ccc2c(cnn2-c2ccc(F)cc2)c1` (single isomer, unassigned; diastereomer 4), the Efficacy in assay [1] stood at 89%; in assay [4], 100%.

Take `CC(C(=O)Nc1nncs1)[C@@H](c1ccccc1)c1ccc2c(cnn2-c2ccc(F)cc2)c1` (single isomer, unassigned; diastereomer 3): the Efficacy in assay [1] was 106%; in assay [4], 122%.

In the case of `CC(C)(C(=O)Nn1nccn1)C(c1ccccc1)c1ccc2c(cnn2-c2ccc(F)cc2)c1` (racemic), the Efficacy in assay [1] stood at 73%. For the same molecule, the affinity in assay [3] corresponds to a Ki of 11 nM. The 50% effective concentration (EC50) in assay [2] worked out at 17 nM.

Turning to `CC(C)(C(=O)Nc1nccs1)C(c1ccc2c(cnn2-c2ccc(F)cc2)c1)C1CCCC1` (racemic), in assay [1], the Efficacy worked out at 47%. The EC50 in assay [2] amounted to 82 nM.

In the case of `CC(C)(C(=O)Nc1nncs1)C(c1ccccc1)c1ccc2c(cnn2-c2ccccc2)c1` (racemic), the Efficacy in assay [1] amounted to 73%. Further, in assay [2], the EC50 amounted to 20 nM.

Regarding `CC(C)(C(=O)Nn1ncnn1)C(c1ccccc1)c1ccc2c(cnn2-c2ccc(F)cc2)c1` (racemic), affinity in assay [3] was put at a Ki of 17 nM. In assay [2], the EC50 was > 10000 nM.

`CC(C)(C(=O)Nc1nncs1)C(Cc1ccccc1)c1ccc2c(cnn2-c2ccc(F)cc2)c1` (racemic): the Efficacy in assay [1] was determined as 37%. Moreover, the EC50 in assay [2] was found to be 705 nM.

As to `CC(C)(C(=O)Nc1nncs1)C(c1ccccc1)c1ccc2c(cnn2C2CCCCCC2)c1` (racemic), the Efficacy in assay [1] was 85%; in assay [4], 60%; in assay [7], 86%.

For `CC(C)(C(=O)Nc1nncs1)C(c1ccccc1)c1ccc2c(cnn2-c2ccc(O)cc2)c1` (racemic), the Efficacy was 69% in assay [1], < 30% in assay [4] and < 30% in assay [7]. For the same molecule, the EC50 in assay [5] was > 5000 nM; in assay [6] it was > 10 µM; in assay [2] it was 271 nM.

As for `CC(C)(C(=O)Nc1nncs1)C(c1ccccc1)c1ccc2c(cnn2-c2ccc(F)cc2)c1` (racemic), the Efficacy in assay [1] turned out to be 81%. In assay [3], this molecule had a Ki of 18 nM. Further, in assay [2], the half-maximal effective concentration (EC50) was determined as 23 nM.

Regarding `CC(C)(C(=O)Nc1nncs1)C(c1ccccc1)c1ccc2c(cnn2Cc2ccccc2)c1` (racemic), the Efficacy in assay [1] was determined as 62%. Further, in assay [2], the EC50 is 1930 nM.

Take `CC(C)(C(=O)Nc1nncs1)C(c1ccccc1)c1ccc2c(cnn2-c2ccccn2)c1` (racemic): the Efficacy in assay [1] stood at 62%. The EC50 in assay [2] was 127 nM.

On to `CC(C(=O)Nc1nncs1)C(c1ccccc1)c1ccc2c(cnn2-c2ccc(F)cc2)c1` (single isomer, unassigned; diastereomer 1), for which, in assay [1], the Efficacy worked out at 42%.

Take `CC(C)(Cc1ccc2c(cnn2-c2ccc(F)cc2)c1)C(=O)Nc1nncs1`: the Efficacy in assay [1] was determined as 36%. The EC50 in assay [2] is 4320 nM.

Turning to `CC(C(=O)Nc1nncs1)[C@@H](c1ccccc1)c1ccc2c(cnn2-c2ccc(F)cc2)c1` (single isomer, unassigned; diastereomer 2), the Efficacy in assay [1] was determined as 103%; in assay [4] it was 76%.

With `CC(C)(C(=O)Nc1nccs1)C(c1ccc2c(cnn2-c2ccc(F)cc2)c1)C1CCCCC1` (racemic), the Efficacy in assay [1] was determined as 55%. This molecule showed a Ki in assay [3] of 18 nM. Further, the half-maximal effective concentration (EC50) in assay [2] was determined as 66 nM.

For `CC(C)(C(=O)Nc1nncs1)C(c1ccccc1)c1ccc2c(cnn2-c2ccc(Cl)cc2)c1` (racemic), the Efficacy in assay [1] is 96%; in assay [4], 55%; in assay [7], 84%. Besides, the EC50 in assay [5] worked out at 10 nM; in assay [6], 0.256 µM; in assay [2], 23 nM.

As for `CC(C)(C(=O)Nc1ccsc1)C(c1ccccc1)c1ccc2c(cnn2-c2ccc(F)cc2)c1` (racemic), in assay [1], the Efficacy came out at 68%. For the same molecule, the EC50 in assay [2] was 73 nM.

The values above are taken from ChEMBL document CHEMBL2424628, “Discovery of potent and selective nonsteroidal indazolyl amide glucocorticoid receptor agonists” (Bioorg Med Chem Lett, 2013).
